pIC50: −log10 of the molar value. In brackets after ≈: the same amount, converted by molar mass. Activity calls are given as the source filed them. The calls are words filed in the database; no cut-off is given here.
Legend:
[1] = test system: Mycobacterium tuberculosis; assay: Antimycobacterial activity against Mycobacterium tuberculosis over expressing PimA after 5 days by standard microdilution method; assay type: functional; conditions: 120 h
Escherichia coli [2] = assay: Antimicrobial activity against Escherichia coli ARC523 at 100 uM; assay type: functional, organism-based
Summary of the method: (§1)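 Nonmycobacterial panel of Candida albicans, Gram-negative and Gram-positive pathogens.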

Haemophilus influenzae [3] = assay: Antimicrobial activity against Haemophilus influenzae ARC446 at 100 uM; assay type: functional, organism-based; summary of the method: as §1
[4] = test system: Mycobacterium tuberculosis; assay: Antimycobacterial activity against Mycobacterium tuberculosis over expressing InhA after 5 days by standard microdilution method; assay type: functional; conditions: 120 h
[5] = test system: Mycolicibacterium smegmatis; assay: Binding affinity to Mycobacterium smegmatis recombinant DprE1 assessed as dissociation constant
Summary of the method: (§2)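 Progress curves (fluorescence vs time) recorded at several inhibitor concentrations with 75 nM Msm DprE1 in the FAD/HRP/Amplex Red coupled assay, pH 8.5, 25 °C. A single-step reversible slow-binding model was fitted globally, with vs and vi fitted per concentration and koff and Kiapp shared. Half-life and residence time were derived from koff.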

[6] = Intrinsic clearance in human liver microsomes at 1 uM up to 30 mins by LC-MS/MS analysis; assay type: ADME; conditions: read-out: CLH
[7] = Octanol-water partition coefficient, log D of the compound by shake-flask method; assay type: physicochemical
[8] = Intrinsic clearance in rat cryopreserved hepatocytes assessed per 10^6 cells at 1 uM up to 120 mins by LC-MS/MS analysis; assay type: ADME, cell-based, Hepatocyte; conditions: read-out: CLH
Escherichia coli [9] = assay: Antimicrobial activity against Escherichia coli ARC524 at 100 uM; assay type: functional, organism-based; summary of the method: as §1
[10] = test system: Mycolicibacterium smegmatis; assay: Antimicrobial activity against Mycobacterium smegmatis mc2155 at 100 uM; assay type: functional, organism-based; conditions: str. MC2 155
Klebsiella pneumoniae = assay: Antimicrobial activity against Klebsiella pneumoniae ARC1865 at 100 uM; assay type: functional, organism-based; summary of the method: as §1
Cytochrome P450 2C19 = Cytochrome P450 2C19 (Homo sapiens, UniProt P33261); assay: Inhibition of CYP2C19 (unknown origin); assay type: ADME
Chain of Cytochrome P450 2C19 (P33261 whole entry, canonical isoform): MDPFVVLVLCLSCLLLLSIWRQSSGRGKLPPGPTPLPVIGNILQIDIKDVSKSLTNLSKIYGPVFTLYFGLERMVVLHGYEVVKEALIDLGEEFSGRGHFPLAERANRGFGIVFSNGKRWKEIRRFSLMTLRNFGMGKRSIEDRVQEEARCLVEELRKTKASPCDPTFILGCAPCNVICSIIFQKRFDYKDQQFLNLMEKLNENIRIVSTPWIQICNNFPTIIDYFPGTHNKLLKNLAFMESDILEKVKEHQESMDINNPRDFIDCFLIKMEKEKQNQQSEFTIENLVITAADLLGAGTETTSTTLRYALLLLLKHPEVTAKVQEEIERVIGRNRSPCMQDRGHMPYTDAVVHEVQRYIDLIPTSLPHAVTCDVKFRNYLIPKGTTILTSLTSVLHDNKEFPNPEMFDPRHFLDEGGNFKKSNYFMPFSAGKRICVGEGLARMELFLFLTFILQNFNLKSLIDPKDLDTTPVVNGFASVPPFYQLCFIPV
Summary of the method: (§3)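 CYP inhibition IC50 measured on isoforms CYP3A4, CYP2D6, CYP2C9, CYP2C19 and CYP1A2.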

[11] = Permeability of the compound from apical to basolateral side in human Caco2 cells; assay type: ADME, cell-based; conditions: Caco-2, read-out: permeability
[12] = test system: Mycobacterium tuberculosis; assay: Antimycobacterial activity against Mycobacterium tuberculosis over expressing DprE1 after 5 days by standard microdilution method; assay type: functional; conditions: 120 h
Pseudomonas aeruginosa [13] = assay: Antimicrobial activity against Pseudomonas aeruginosa ARC545 at 100 uM; assay type: functional, organism-based; summary of the method: as §1
[14] = test system: Mycobacterium tuberculosis; assay: Antimycobacterial activity against Mycobacterium tuberculosis H37Rv after 5 days by standard microdilution method; assay type: functional; conditions: 120 h
[15] = test system: Mycolicibacterium smegmatis; assay: Binding affinity to Mycobacterium smegmatis recombinant DprE1 assessed as residence time; summary of the method: as §2
[16] = test system: Mycolicibacterium smegmatis; assay: Ratio of IC50 for Mycobacterium smegmatis DprE1 Y321H mutant to IC50 for Mycobacterium smegmatis recombinant wild type DprE1
Summary of the method: (§4)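 Recombinant M. smegmatis DprE1 (thioredoxin-6His fusion), wild type or Y321H, 75 nM. Enzyme was preincubated 30 min in FAD assay mix: 50 mM glycylglycine pH 8.5, 200 mM potassium glutamate, 10 μM FAD, 0.002% Brij-35, 2% DMSO. Reaction was started with 300 μM farnesylphosphoryl-β-D-ribofuranose, 0.01 mg/mL HRP and 50 μM amplex red at 25 °C.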

Mu-type opioid receptor = Mu-type opioid receptor (Homo sapiens, UniProt P35372); assay: Inhibition of mu opioid receptor (unknown origin)
Chain of Mu-type opioid receptor (P35372 whole entry): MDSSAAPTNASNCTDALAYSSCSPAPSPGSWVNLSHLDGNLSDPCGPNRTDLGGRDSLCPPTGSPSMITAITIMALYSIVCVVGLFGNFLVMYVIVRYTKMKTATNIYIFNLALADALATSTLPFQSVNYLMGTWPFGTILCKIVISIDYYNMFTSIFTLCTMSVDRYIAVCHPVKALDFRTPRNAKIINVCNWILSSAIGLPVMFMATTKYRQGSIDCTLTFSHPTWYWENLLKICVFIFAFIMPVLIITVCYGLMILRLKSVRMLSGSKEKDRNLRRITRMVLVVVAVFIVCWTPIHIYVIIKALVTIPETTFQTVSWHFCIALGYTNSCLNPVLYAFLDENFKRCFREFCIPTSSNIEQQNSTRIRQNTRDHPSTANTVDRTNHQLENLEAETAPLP
Summary of the method: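 Secondary pharmacology panel of binding, enzyme and functional assays covering 24 molecular targets. Activity recorded as a defined Ki/IC50/EC50.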

Cytochrome P450 1A2 = molecular target: T1, Cytochrome P450 1A2 (Homo sapiens, UniProt P05177); assay: Inhibition of CYP1A2 (unknown origin); assay type: ADME; summary of the method: as §3
T1 sequence (P05177 whole entry): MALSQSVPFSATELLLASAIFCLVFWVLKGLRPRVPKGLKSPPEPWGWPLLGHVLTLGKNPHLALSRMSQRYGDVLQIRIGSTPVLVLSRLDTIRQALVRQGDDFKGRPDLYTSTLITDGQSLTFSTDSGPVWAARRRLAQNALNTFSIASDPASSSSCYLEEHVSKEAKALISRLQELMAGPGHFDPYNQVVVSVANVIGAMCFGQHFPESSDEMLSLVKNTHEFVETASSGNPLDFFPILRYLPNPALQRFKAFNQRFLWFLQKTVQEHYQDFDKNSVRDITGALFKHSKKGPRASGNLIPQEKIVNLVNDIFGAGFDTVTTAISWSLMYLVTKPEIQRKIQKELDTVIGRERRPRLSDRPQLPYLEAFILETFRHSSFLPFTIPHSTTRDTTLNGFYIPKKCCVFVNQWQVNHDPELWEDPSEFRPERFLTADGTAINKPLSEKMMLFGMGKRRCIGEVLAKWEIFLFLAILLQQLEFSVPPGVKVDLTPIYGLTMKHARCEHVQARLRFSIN

[17] = test system: Mycobacterium tuberculosis; assay: Antimycobacterial activity against Mycobacterium tuberculosis H37Rv under hypoxic condition after 6 days by resazurin assay; assay type: functional; conditions: 144 h
[18] = test system: Mycolicibacterium smegmatis; assay: Binding affinity to Mycobacterium smegmatis recombinant DprE1 assessed as half life; summary of the method: as §2
[19] = Solubility of the compound in 0.1 M phosphate buffer at pH 7.4 after 24 hrs by UV and MS analysis; assay type: physicochemical
[20] = test system: Mycolicibacterium smegmatis; assay: Antimicrobial activity against Mycobacterium smegmatis ATCC 607 at 100 uM; assay type: functional, organism-based
Candida albicans = assay: Antimicrobial activity against Candida albicans ARC527 at 100 uM; assay type: functional, organism-based; summary of the method: as §1
Haemophilus influenzae [21] = assay: Antimicrobial activity against Haemophilus influenzae ARC158 at 100 uM; assay type: functional, organism-based; summary of the method: as §1
Streptococcus pneumoniae = assay: Antimicrobial activity against Streptococcus pneumoniae ARC548 at 100 uM; assay type: functional, organism-based; summary of the method: as §1
Cytochrome P450 3A4 = Cytochrome P450 3A4 (Homo sapiens, UniProt P08684); assay: Inhibition of CYP3A4 (unknown origin); assay type: ADME; summary of the method: as §3
Chain of Cytochrome P450 3A4 (P08684 whole entry): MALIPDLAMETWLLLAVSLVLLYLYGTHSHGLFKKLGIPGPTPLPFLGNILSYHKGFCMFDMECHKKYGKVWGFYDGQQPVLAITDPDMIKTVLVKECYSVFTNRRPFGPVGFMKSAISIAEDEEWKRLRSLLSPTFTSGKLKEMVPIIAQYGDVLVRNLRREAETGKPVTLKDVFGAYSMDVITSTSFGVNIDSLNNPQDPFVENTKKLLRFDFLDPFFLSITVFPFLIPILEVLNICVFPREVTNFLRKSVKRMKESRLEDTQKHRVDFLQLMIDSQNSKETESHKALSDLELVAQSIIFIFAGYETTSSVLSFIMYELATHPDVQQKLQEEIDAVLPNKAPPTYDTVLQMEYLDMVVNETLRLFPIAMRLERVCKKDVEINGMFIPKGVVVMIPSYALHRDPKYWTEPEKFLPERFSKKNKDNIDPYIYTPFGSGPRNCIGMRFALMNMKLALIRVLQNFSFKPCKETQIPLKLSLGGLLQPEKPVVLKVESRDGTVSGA

[22] = Permeability of the compound from basolateral to apical side in human Caco2 cells; assay type: ADME, cell-based; conditions: Caco-2, read-out: permeability
[23] = test system: Mycobacterium tuberculosis; assay: Antimycobacterial activity against Mycobacterium tuberculosis over expressing TopA after 5 days by standard microdilution method; assay type: functional; conditions: 120 h
Cytochrome P450 2C9 = Cytochrome P450 2C9 (Homo sapiens, UniProt P11712); assay: Inhibition of CYP2C9 (unknown origin); assay type: ADME; summary of the method: as §3
Chain of Cytochrome P450 2C9 (P11712 whole entry): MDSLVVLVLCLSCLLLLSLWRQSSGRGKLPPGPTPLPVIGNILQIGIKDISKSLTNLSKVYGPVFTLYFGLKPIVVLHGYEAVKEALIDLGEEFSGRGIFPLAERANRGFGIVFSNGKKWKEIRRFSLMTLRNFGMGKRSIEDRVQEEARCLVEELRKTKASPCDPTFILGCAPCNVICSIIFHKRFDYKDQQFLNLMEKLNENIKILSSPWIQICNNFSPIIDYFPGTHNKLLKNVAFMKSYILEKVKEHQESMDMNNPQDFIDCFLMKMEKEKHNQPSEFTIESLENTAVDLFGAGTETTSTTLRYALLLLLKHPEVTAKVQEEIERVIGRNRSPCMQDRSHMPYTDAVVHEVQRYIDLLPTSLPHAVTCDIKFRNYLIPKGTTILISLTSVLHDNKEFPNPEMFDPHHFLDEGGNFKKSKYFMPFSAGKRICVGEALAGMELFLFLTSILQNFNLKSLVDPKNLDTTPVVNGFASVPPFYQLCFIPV

[24] = test system: Mycobacterium tuberculosis; assay: Antimycobacterial activity against Mycobacterium tuberculosis H37Rv at >MIC after 21 to 28 days; assay type: functional
Staphylococcus aureus = assay: Antimicrobial activity against Staphylococcus aureus ARC517 at 100 uM; assay type: functional, organism-based; summary of the method: as §1
[25] = Inhibition of Mycobacterium smegmatis recombinant DprE1 using farnesylphosphoryl-beta-D-ribofuranose as substrate assessed as conversion of amplex red to resorufin after 30 mins; design: species or system Mycolicibacterium smegmatis
Summary of the method: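 Msm DprE1 (thioredoxin-6His fusion of Msm Rv3790) at 75 nM, preincubated 30 min with 10 μM FAD. Buffer: 50 mM glycylglycine pH 8.5, 200 mM potassium glutamate, 0.002% Brij-35, 2% DMSO, 25 °C. Started with 300 μM farnesylphosphoryl-β-D-ribofuranose, 0.01 mg/mL HRP and 50 μM Amplex Red.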

[26] = molecular target: Voltage-gated inwardly rectifying potassium channel KCNH2 (Homo sapiens, UniProt Q12809); assay: Inhibition of human ERG by medium-throughput electrophysiology
Chain of Voltage-gated inwardly rectifying potassium channel KCNH2 (Q12809 whole entry): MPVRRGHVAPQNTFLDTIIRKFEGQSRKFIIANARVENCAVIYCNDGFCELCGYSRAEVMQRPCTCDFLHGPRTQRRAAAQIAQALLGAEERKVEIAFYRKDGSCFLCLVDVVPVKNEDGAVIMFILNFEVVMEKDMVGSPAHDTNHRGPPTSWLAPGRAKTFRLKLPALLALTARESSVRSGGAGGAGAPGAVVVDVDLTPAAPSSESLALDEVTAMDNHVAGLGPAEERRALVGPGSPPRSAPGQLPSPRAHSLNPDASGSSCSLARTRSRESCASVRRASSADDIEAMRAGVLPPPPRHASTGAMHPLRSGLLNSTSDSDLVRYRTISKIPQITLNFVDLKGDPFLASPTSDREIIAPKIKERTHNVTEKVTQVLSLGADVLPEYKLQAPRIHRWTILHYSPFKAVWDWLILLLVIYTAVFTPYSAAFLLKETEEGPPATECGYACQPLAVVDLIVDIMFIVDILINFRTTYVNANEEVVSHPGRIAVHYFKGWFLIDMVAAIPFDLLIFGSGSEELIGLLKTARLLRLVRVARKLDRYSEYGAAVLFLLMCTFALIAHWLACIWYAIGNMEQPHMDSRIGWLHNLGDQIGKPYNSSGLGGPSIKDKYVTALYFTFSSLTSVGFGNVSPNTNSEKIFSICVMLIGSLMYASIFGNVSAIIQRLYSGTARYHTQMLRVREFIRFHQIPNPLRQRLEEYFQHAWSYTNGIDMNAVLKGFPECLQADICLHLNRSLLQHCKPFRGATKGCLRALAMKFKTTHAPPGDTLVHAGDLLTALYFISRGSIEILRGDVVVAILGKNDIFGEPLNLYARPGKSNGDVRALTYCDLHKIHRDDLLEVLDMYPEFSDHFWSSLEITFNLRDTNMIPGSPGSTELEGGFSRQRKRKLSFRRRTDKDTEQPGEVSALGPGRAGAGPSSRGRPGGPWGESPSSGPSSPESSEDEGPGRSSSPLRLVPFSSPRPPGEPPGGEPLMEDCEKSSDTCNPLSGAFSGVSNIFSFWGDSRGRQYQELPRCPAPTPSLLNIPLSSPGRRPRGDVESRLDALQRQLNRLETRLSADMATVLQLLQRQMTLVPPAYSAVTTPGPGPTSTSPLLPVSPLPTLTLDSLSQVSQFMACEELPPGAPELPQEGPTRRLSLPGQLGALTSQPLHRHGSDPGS

[27] = Fraction unbound in human plasma at 20 uM after 18 hrs by equilibrium dialysis method; assay type: ADME, cell-free
[28] = Cytotoxicity against human A549 cells after 72 hrs by resazurin based fluorescence assay; assay type: cell-based; conditions: read-out: MIC
Summary of the method: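 Cytotoxicity read as MMIC, the MIC on the A549 cell line.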

[29] = Inhibition of Mycobacterium smegmatis DprE1 Y321H mutant using farnesylphosphoryl-beta-D-ribofuranose as substrate assessed as conversion of amplex red to resorufin after 30 mins; design: species or system Mycolicibacterium smegmatis; summary of the method: as §4
Cytochrome P450 2D6 = Cytochrome P450 2D6 (Homo sapiens, UniProt P10635); assay: Inhibition of CYP2D6 (unknown origin); assay type: ADME; summary of the method: as §3
Chain of Cytochrome P450 2D6 (P10635 whole entry): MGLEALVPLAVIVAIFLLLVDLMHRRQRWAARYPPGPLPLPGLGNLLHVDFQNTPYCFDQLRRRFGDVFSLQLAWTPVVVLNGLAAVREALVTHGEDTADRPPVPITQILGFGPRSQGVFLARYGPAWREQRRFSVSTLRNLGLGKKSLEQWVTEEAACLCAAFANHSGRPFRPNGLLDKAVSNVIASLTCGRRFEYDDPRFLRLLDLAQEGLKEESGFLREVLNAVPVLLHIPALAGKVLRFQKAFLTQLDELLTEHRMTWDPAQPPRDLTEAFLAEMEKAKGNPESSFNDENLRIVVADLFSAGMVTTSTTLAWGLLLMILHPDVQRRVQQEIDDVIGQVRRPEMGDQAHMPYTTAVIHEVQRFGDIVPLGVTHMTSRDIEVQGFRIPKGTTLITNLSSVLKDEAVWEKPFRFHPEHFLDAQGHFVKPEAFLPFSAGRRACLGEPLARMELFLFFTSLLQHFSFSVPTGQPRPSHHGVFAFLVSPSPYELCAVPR

Pseudomonas aeruginosa [30] = assay: Antimicrobial activity against Pseudomonas aeruginosa ARC546 at 100 uM; assay type: functional, organism-based; summary of the method: as §1

Q: Which MIC [1] does the source give for `Cn1ncc(C(=O)N2CCC(Nc3cc(=O)[nH]c4ccccc34)CC2)c1Cl` here?
A: 3.1 µM (≈ 1.2 µg/mL)

Q: What about the Activity (Escherichia coli [2]) of the same molecule?
A: inactive

Q: And the Activity (Haemophilus influenzae [3])?
A: inactive

Q: And the MIC [4]?
A: 6.3 µM (≈ 2.43 µg/mL)

Q: And the Kdiss [5]?
A: 0.00016 s⁻¹

Q: And the microsomal CLint at 1 µM [6]?
A: < 4 µL/min/mg

Q: And the logD [7]?
A: 1.6

Q: What about the hepatocyte CLint at 1 µM [8] of the same molecule?
A: 1.5 µL/min/1e6 cells

Q: What about the Activity (Escherichia coli [9]) of the same molecule?
A: inactive

Q: And the Activity [10]?
A: inactive

Q: And the Activity (Klebsiella pneumoniae)?
A: inactive

Q: What about the INH (Cytochrome P450 2C19) of the same molecule?
A: > 30 µM

Q: And the Papp A→B [11]?
A: 0.5 ×10⁻⁶ cm/s

Q: And the MIC [12]?
A: > 100 µM

Q: What about the Activity (Pseudomonas aeruginosa [13]) of the same molecule?
A: inactive

Q: And the MIC [14]?
A: 6.25 µM (≈ 2.41 µg/mL)

Q: And the TIME [15]?
A: 1.73 h

Q: And the fold change (FC) [16]?
A: > 63

Q: And the pIC50 (Mu-type opioid receptor)?
A: 4.66

Q: What about the INH (Cytochrome P450 1A2) of the same molecule?
A: > 30 µM

Q: And the IC80 [17]?
A: > 100 µM

Q: And the T1/2 [18]?
A: 1.2 h

Q: And the solubility at 24 h [19]?
A: 255 µM (≈ 98.4 µg/mL)

Q: And the Activity [20]?
A: inactive

Q: And the Activity (Candida albicans)?
A: inactive

Q: What about the Activity (Haemophilus influenzae [21]) of the same molecule?
A: inactive

Q: What about the Activity (Streptococcus pneumoniae) of the same molecule?
A: inactive

Q: And the INH (Cytochrome P450 3A4)?
A: > 30 µM

Q: What about the Papp B→A [22] of the same molecule?
A: 14 ×10⁻⁶ cm/s

Q: What about the MIC [23] of the same molecule?
A: 3.1 µM (≈ 1.2 µg/mL)

Q: What about the INH (Cytochrome P450 2C9) of the same molecule?
A: > 30 µM

Q: And the MBC [24]?
A: 6.3 µM (≈ 2.43 µg/mL)

Q: And the Activity (Staphylococcus aureus)?
A: inactive

Q: What about the pIC50 [25] of the same molecule?
A: 6.82

Q: And the pIC50 [26]?
A: < 4.00

Q: What about the fraction unbound at 18 h, 20 µM [27] of the same molecule?
A: 0.3

Q: And the MCC at 72 h [28]?
A: > 200 µM

Q: What about the pIC50 [29] of the same molecule?
A: < 5.00

Q: What about the INH (Cytochrome P450 2D6) of the same molecule?
A: > 30 µM

Q: And the Activity (Pseudomonas aeruginosa [30])?
A: inactive
